Results on 13 molecules are retold here after ChEMBL document CHEMBL1153488, “Discovery of (3-endo)-3-(2-cyano-2,2-diphenylethyl)-8,8-dimethyl-8-azoniabicyclo[3.2.1]octane bromide as an efficacious inhaled muscarinic acetylcholine receptor antagonist for the treatment of COPD” (Bioorg Med Chem Lett, 2009).

Assay [1] concerns the target T1, Muscarinic acetylcholine receptor M3 (Homo sapiens, UniProt P20309). The assay is described as follows: Agonist activity at human cloned muscarinic M3 receptor expressed in CHO cells assessed as effect on calcium mobilization by FLIPR. The assay is classed as functional, cell-based. Put shortly: (§1)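 CHO cells stably carrying cloned human M1, M2 or M3 receptor; compound applied alone and checked for direct receptor stimulation, read as calcium mobilization on a standard FLIPR protocol.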
Target sequence in this assay (P20309 whole entry, looked up): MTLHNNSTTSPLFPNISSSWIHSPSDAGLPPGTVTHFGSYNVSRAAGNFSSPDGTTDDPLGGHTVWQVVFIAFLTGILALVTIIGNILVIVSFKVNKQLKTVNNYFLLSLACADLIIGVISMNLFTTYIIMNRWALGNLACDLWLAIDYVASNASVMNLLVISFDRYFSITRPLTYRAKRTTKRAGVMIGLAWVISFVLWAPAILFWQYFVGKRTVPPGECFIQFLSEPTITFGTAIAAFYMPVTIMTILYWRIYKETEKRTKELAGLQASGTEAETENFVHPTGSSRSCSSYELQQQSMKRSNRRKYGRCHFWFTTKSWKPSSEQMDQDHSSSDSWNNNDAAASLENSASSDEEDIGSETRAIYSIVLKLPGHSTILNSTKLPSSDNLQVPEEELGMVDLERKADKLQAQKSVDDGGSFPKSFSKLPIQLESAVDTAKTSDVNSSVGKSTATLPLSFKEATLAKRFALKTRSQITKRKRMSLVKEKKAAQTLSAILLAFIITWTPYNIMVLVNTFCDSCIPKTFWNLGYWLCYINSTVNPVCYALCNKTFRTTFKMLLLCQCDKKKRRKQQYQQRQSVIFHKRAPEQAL
Background: A change in cytosolic calcium serves as a functional read-out for many receptors and channels.

Assay [2] addresses T1, Muscarinic acetylcholine receptor M3. Put plainly: Antagonist activity against human cloned muscarinic M3 receptor expressed in CHO cells assessed as inhibition of acetylcholine-induced calcium mobilization by FLIPR. The class given is functional, cell-based.
Target sequence in this assay (P20309 whole entry): as the sequence (P20309 whole entry, looked up) above
For assay [3], the target named is T2, Muscarinic acetylcholine receptor M1 (Homo sapiens, UniProt P11229).
T2 sequence (P11229 whole entry): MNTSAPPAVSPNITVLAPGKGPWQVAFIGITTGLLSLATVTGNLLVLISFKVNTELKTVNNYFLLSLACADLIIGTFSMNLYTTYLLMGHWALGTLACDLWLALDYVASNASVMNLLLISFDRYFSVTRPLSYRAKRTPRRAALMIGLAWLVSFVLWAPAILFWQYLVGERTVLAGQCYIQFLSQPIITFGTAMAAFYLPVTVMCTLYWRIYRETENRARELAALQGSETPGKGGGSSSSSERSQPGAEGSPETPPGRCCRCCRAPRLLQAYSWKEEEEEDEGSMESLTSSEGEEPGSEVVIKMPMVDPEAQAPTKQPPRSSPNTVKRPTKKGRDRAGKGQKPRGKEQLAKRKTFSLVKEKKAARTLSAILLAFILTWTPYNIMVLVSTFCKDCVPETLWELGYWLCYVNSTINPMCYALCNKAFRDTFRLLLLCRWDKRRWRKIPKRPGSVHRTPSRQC
Put plainly: Antagonist activity against human cloned muscarinic M1 receptor expressed in CHO cells assessed as inhibition of acetylcholine-induced calcium mobilization by FLIPR. The assay is classed as functional, cell-based.

The target of assay [4] is T3, Muscarinic acetylcholine receptor M1 (Homo sapiens) (UniProt P11229).
T3 sequence (whole entry): T2 sequence (P11229 whole entry)
The assay is described as follows: Agonist activity at human cloned muscarinic M1 receptor expressed in CHO cells assessed as effect on calcium mobilization by FLIPR. The assay is classed as functional, cell-based. Put shortly: as §1

Assay [5] concerns the target T4, Muscarinic acetylcholine receptor M2 (Homo sapiens) (UniProt P08172).
T4 sequence (whole entry): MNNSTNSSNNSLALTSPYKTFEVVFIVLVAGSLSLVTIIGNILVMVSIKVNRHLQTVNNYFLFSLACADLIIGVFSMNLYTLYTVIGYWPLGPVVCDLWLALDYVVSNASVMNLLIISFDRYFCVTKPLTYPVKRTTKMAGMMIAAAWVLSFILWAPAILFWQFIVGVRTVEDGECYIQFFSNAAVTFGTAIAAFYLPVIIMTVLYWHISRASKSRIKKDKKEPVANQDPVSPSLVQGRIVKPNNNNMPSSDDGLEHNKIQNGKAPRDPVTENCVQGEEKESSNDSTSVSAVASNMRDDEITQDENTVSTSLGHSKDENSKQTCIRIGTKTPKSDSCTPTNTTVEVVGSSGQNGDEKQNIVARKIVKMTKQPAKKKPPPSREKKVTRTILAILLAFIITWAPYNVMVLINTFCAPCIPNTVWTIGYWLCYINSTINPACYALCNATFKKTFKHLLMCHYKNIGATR
The assay is described as follows: Agonist activity at human cloned muscarinic M2 receptor expressed in CHO cells assessed as effect on calcium mobilization by FLIPR. The assay is classed as functional, cell-based. A digest of the protocol:
as §1

Assay [6] concerns the target T5, Muscarinic acetylcholine receptor M2 (Homo sapiens, UniProt P08172).
T5 sequence (P08172 whole entry): T4 sequence (whole entry)
The assay is described as follows: Antagonist activity against human cloned muscarinic M2 receptor expressed in CHO cells assessed as inhibition of acetylcholine-induced calcium mobilization by FLIPR. The assay is classed as functional, cell-based.

For assay [7], the target named is T1, Muscarinic acetylcholine receptor M3. The assay is described as follows: Antagonist activity against human cloned muscarinic M3 receptor expressed in CHO cells assessed as inhibition of acetylcholine-induced calcium mobilization by measuring ratio of acetylcholine EC50 in presence and absence of compound by FLIPR assay. The class given is functional, cell-based. The conditions noted are these: read-out: pA2 (converted). A digest of the protocol:
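CHO cells expressing cloned human M3 receptor, stimulated with ACh. Calcium mobilization read by a standard FLIPR protocol. ACh EC50 was measured with and without a single concentration of compound, and pA2 was derived from the ratio of the EC50s.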
Target sequence in this assay (P20309 whole entry): as the sequence (P20309 whole entry, looked up) above

Assay [8] concerns the target T5, Muscarinic acetylcholine receptor M2. The assay is described as follows: Antagonist activity against human cloned muscarinic M2 receptor expressed in CHO cells assessed as inhibition of acetylcholine-induced calcium mobilization by measuring ratio of acetylcholine EC50 in presence and absence of compound by FLIPR assay. The assay is classed as functional, cell-based. The settings on record: read-out: pA2 (converted). Put shortly:
(§2)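 Run as pA2 determination on FLIPR in CHO cells expressing human M1 or M2 receptor: ACh concentration–response run with and without a single concentration of compound, calcium mobilization read, and the ratio of ACh EC50 values used to derive pA2.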

Assay [9] concerns the target T2, Muscarinic acetylcholine receptor M1. Put plainly: Displacement of [3H]N-methyl Scopolamine from human cloned muscarinic M1 receptor expressed in CHO cell membrane. The assay is classed as cell membranes. Put shortly: (§3)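 SPA format with CHO cell membrane preparations bearing human M1 or M2 receptor; competition versus 0.5 nM [3H]-N-methyl scopolamine; Ki reported; mean of two or more independent assays.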

Assay [10] has the same target. The assay is described as follows: Antagonist activity against human cloned muscarinic M1 receptor expressed in CHO cells assessed as inhibition of acetylcholine-induced calcium mobilization by measuring ratio of acetylcholine EC50 in presence and absence of compound by FLIPR assay. The conditions noted are these: read-out: pA2 (converted). The assay is classed as functional, cell-based. Put shortly: as §2

A further assay deals with Mus musculus. Put plainly: Bronchoprotection in Balb/C mouse bronchoconstriction model assessed as inhibition of aerosolized methacholin-induced bronchoconstriction at 5 ug administered intranasally 24 hrs before methacholin challenge. The class given is functional.
For assay [11], the target named is T1, Muscarinic acetylcholine receptor M3. Put plainly: Displacement of [3H]N-methyl Scopolamine from human cloned muscarinic M3 receptor expressed in CHO cell membrane. The assay is classed as cell membranes. Put shortly: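 SPA-format competition binding on membranes from CHO cells expressing the human M3 receptor, against 0.5 nM [3H]-N-methyl scopolamine. Ki values are the mean of two or more independent assays.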
Target sequence in this assay (P20309 whole entry): as the sequence (P20309 whole entry, looked up) above
Background: Displacement assays read how much labelled ligand stays bound in the presence of the test substance.

Assay [12] addresses T5, Muscarinic acetylcholine receptor M2. The assay is described as follows: Displacement of [3H]N-methyl Scopolamine from human cloned muscarinic M2 receptor expressed in CHO cell membrane. The class given is cell membranes. Put shortly: as §3

Structures are written as SMILES. Active and inactive are the calls of the source. The rule behind the calls is not given here. A value given as a limit tells only on which side of the number the result lay.

Broadly, the IC50 is the concentration at which inhibition is half-maximal. For the molecule `CN1[C@@H]2CC[C@H]1C[C@@H](CC(C(=O)NCc1ccccc1)(c1ccccc1)c1ccccc1)C2`, the result in assay [1], in [4] and in [5] was inactive. For the same molecule, the IC50 in assay [2] is 839 nM; in assay [3], 596 nM; in assay [6] it was 545 nM.

For `CN1[C@@H]2CC[C@H]1C[C@@H](CC(CNS(=O)(=O)c1ccccc1)(c1ccccc1)c1ccccc1)C2`, the outcome in [1], in assay [4] and in assay [5] was inactive. For the same molecule, the figures for the IC50 in assay [2], in assay [3] and in assay [6] were 1060 nM, 770 nM and 458 nM, respectively.

A word on the Ki: it is the equilibrium dissociation constant of an inhibitor or competing ligand from its target. High values mean lower affinity, low ones higher affinity. For the molecule `C[N+]1(C)[C@@H]2CC[C@H]1C[C@@H](CC(O)(c1ccccc1)c1ccccc1)C2.[Br-]`, the Kb is 0.501 nM in [7], 0.501 nM in [8] and 0.251 nM in assay [10]. Further, the outcome in assay [1], in assay [4] and in assay [5] was inactive. In addition, the Ki in [9] is 1.58 nM; in assay [11] it was 3.16 nM; in assay [12] it was 3.98 nM. Also, the IC50 in [2], in assay [3] and in assay [6] was less than 10 nM in each case. For the same molecule, the “inhibition (INH)” value in the assay on Mus musculus amounted to 34%.

Turning to `CN1[C@@H]2CC[C@H]1C[C@@H](CC(CNS(C)(=O)=O)(c1ccccc1)c1ccccc1)C2`, the outcome in assay [1], in [4] and in assay [5] was inactive. For the same molecule, the IC50 was 2730 nM in [2], 1600 nM in [3] and 2120 nM in assay [6].

As to `CN1[C@@H]2CC[C@H]1C[C@@H](CC(C#N)(c1ccccc1)c1ccccc1)C2`, the Kb in assay [7] was 0.0631 nM; in assay [8], 0.316 nM; in assay [10], 0.0158 nM. Moreover, the result in assay [1], in assay [4] and in [5] was inactive. Besides, the values for the Ki in assay [9], in assay [11] and in assay [12] were 0.1 nM, 0.158 nM and 0.501 nM, respectively. The IC50 in [2], in [3] and in assay [6] was less than 10 nM in each case. Moreover, the “inhibition (INH)” value in the assay with Mus musculus amounted to 11%.

As for `CN1[C@@H]2CC[C@H]1C[C@@H](CC(CNC(=O)NCc1ccccc1)(c1ccccc1)c1ccccc1)C2`, the result in assay [1], in assay [4] and in [5] was inactive. Also, the 50% inhibitory concentration (IC50) turned out to be 1340 nM in assay [2], 1020 nM in [3] and 1270 nM in assay [6].

With `C[N+]1(C)[C@@H]2CC[C@H]1C[C@@H](CC(CO)(c1ccccc1)c1ccccc1)C2.[Br-]`, the Kb in [7] was 3.16 nM; in assay [8], 5.01 nM; in assay [10], 1.58 nM. Moreover, the result in [1], in assay [4] and in [5] was inactive. In addition, the results for the Ki in assay [9], in assay [11] and in assay [12] were 1.26 nM, 2.51 nM and 3.98 nM, respectively. Also, the IC50 in assay [2], in assay [3] and in assay [6] was less than 10 nM each time. Further, the “inhibition (INH)” value in the assay on Mus musculus is 23%.

As for `CC(=O)NCC(C[C@H]1C[C@H]2CC[C@@H](C1)N2C)(c1ccccc1)c1ccccc1`, the result in assay [1], in assay [4] and in assay [5] was inactive. Besides, the IC50 worked out at 2900 nM in [2], 2200 nM in assay [3] and 3480 nM in [6].

On to `CN1[C@@H]2CC[C@H]1C[C@@H](CC(CNC(N)=O)(c1ccccc1)c1ccccc1)C2`, for which the outcome in assay [1], in [4] and in [5] was inactive. Besides, the values for the IC50 in assay [2], in [3] and in assay [6] were 6400 nM, 3830 nM and 5340 nM, respectively.

On to `CN1[C@@H]2CC[C@H]1C[C@@H](CC(CO)(c1ccccc1)c1ccccc1)C2`, for which the Kb in assay [7] was 3.98 nM; in [8], 6.31 nM; in [10], 1.26 nM. The outcome in assay [1], in assay [4] and in assay [5] was inactive. The Ki was 1 nM in [9], 2.51 nM in assay [11] and 12.6 nM in [12]. The IC50 in assay [2], in assay [3] and in assay [6] was less than 10 nM each time. The “inhibition (INH)” value in the assay on Mus musculus was found to be 15%.

On to `CN1[C@@H]2CC[C@H]1C[C@@H](CC(C(=O)O)(c1ccccc1)c1ccccc1)C2`, for which the result in assay [1], in [4] and in [5] was inactive. Also, the IC50 came out at 687 nM in [2], 277 nM in assay [3] and 240 nM in assay [6].

For `CN1[C@@H]2CC[C@H]1C[C@@H](CC(c1ccccc1)(c1ccccc1)c1ccccc1)C2`, the outcome in assay [1], in assay [4] and in assay [5] was inactive. Also, the figures for the 50% inhibitory concentration (IC50) in assay [2], in assay [3] and in assay [6] were 206 nM, 105 nM and 1200 nM, respectively.

For the molecule `CCNC(=O)NCC(C[C@H]1C[C@H]2CC[C@@H](C1)N2C)(c1ccccc1)c1ccccc1`, the outcome in [1], in [4] and in assay [5] was inactive. For the same molecule, the concentration for half-maximal inhibition (IC50) in [2] was found to be 1940 nM; in [3] it was 1280 nM; in assay [6], 1550 nM.
